Data reported in ChEMBL document CHEMBL4364284, “Design, Synthesis, and Efficacy Testing of Nitroethylene- and 7-Nitrobenzoxadiazol-Based Flavodoxin Inhibitors against Helicobacter pylori Drug-Resistant Clinical Strains and in Helicobacter pylori-Infected Mice” (J Med Chem, 2019).
Values after ≈ are worked out from the molar mass of the structure shown. Active and inactive are the calls of the source. The calls are words filed in the database; no cut-off is given here.

Legend:
[1] = Toxicity in specific-pathogen-free C57BL/6J mouse assessed as weight loss at 40 mg/100g, po administered daily via gavage for 8 days; format: organism-based; settings: in vivo, 192 h
[2] = Toxicity in specific-pathogen-free C57BL/6J mouse assessed as histopathological changes in liver at 10 to 40 mg/100g, po administered daily via gavage for 8 days hematoxylin-eosin staining based assay; format: organism-based; settings: in vivo, 192 h
Summary of the method: (§1)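 Controls received olive oil with 5% DMSO. Blood by cardiac puncture was analysed for biochemistry on an automatic analyser. Heart, stomach, liver, lung and kidney sections were H&E-stained for histopathology.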

[3] = Toxicity in specific-pathogen-free C57BL/6J mouse assessed as histopathological changes in stomach by measuring hyperplasia at 20 to 40 mg/100g, […] hematoxylin-eosin staining based assay; format: organism-based; settings: in vivo, po, 192 h
Staphylococcus aureus = assay: Effect on growth of Staphylococcus aureus ATCC 1228 after 48 hrs by resazurin-dye based microdilution assay; format: organism-based
[4] = Therapeutic index, ratio of MCC50 for human HeLa cells to MIC for inhibition of flavodoxin in Helicobacter pylori SS1 assessed as reduction in bacterial growth; format: toxicity; settings: HeLa cells versus Helicobacter pylori SS1, read-out: TI
Summary of the method: (§2)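 TI is MCC50/MIC. For MCC50, HeLa cells (30 000/well, DMEM with 10% FBS) were exposed to compound at 25–1000 μM final. Viability by XTT at 450/650 nm; MCC50 is the concentration giving 50% lysis from viability curves. Run twice in triplicate.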

[5] = biological target: T1, Flavodoxin (Helicobacter pylori (strain ATCC 700392 / 26695) (Campylobacter pylori)) (UniProt O25776); assay: Binding affinity to Helicobacter pylori flavodoxin by thermal upshift assay
T1 sequence (whole entry): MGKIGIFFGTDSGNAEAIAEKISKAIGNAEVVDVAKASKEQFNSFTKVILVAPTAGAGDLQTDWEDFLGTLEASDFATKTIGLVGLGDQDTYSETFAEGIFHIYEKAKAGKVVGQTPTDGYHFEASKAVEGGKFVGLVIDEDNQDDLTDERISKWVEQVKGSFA

[6] = biological target: T1, Flavodoxin (Helicobacter pylori (strain ATCC 700392 / 26695) (Campylobacter pylori)); assay: Binding affinity to Helicobacter pylori flavodoxin by isothermal titration calorimetric method
[7] = Toxicity in NMRI mouse assessed as change in body weight at 0.1 to 10 mg/100g, po administered daily via gavage for 8 days; format: organism-based; settings: in vivo, 192 h
[8] = Cytotoxicity against human HeLa cells assessed as reduction in cell viability by XTT assay; format: cell-based; settings: read-out: MCC50
Summary of the method: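 HeLa cells grown in DMEM with 10% FBS, penicillin and streptomycin at 37 °C, 5% CO2; 30 000 cells/well. XTT viability read at 450 and 650 nm. MCC50 (50% lysis) came from viability-versus-concentration curves. Two experiments, each in triplicate.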

[9] = Toxicity in NMRI mouse infected with Helicobacter pylori SS1 assessed as change in body weight at 0.1 to 10 mg/100g, po administered daily via gavage for 8 days starting from 1 week post-infection; format: organism-based; settings: in vivo
[10] = Toxicity in specific-pathogen-free C57BL/6J mouse assessed as histopathological changes in kidney at 10 to 40 mg/100g, po administered daily via gavage for 8 days hematoxylin-eosin staining based assay; format: organism-based; settings: in vivo, 192 h; summary of the method: as §1
[11] = biological target: T1, Flavodoxin (Helicobacter pylori (strain ATCC 700392 / 26695) (Campylobacter pylori)); assay: Inhibition of flavodoxin in Mnz-resistant Helicobacter pylori NCTC 11637 ATCC 43504 assessed as reduction in bacterial growth measured after 48 hrs by resazurin staining-based microdilution method; settings: Helicobacter pylori NCTC 11637 = CCUG 17874 = ATCC 43504
Summary of the method: (§3)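 Broth microdilution in brain heart infusion with 4% FBS. Inoculum diluted to OD600 0.01. Two-fold dilutions from a DMSO stock cover 64–0.031 μg/mL, with DMSO ≤1% v/v. Incubated 48 h at 37 °C under microaerophilic conditions. MIC is the lowest concentration giving complete growth inhibition, read by resazurin colour change and confirmed by spotting on blood agar. Run twice in triplicate.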

[12] = Toxicity in specific-pathogen-free C57BL/6J mouse assessed as histopathological changes in heart at 10 to 40 mg/100g, po administered daily via gavage for 8 days hematoxylin-eosin staining based assay; format: organism-based; settings: in vivo, 192 h; summary of the method: as §1
[13] = Toxicity in specific-pathogen-free C57BL/6J mouse assessed as histopathological changes in stomach by measuring inflammation at 20 to 40 mg/100g, po […] hematoxylin-eosin staining based assay; format: organism-based; settings: in vivo, 192 h
[14] = Therapeutic index, ratio of MCC50 for human HeLa cells to MIC for inhibition of flavodoxin in Helicobacter pylori ATCC 700392 26695 assessed as reduction in bacterial growth; format: toxicity; settings: HeLa cells versus Helicobacter pylori ATCC 700392 26695, read-out: TI; summary of the method: as §2
[15] = Toxicity in NMRI mouse infected with Helicobacter pylori SS1 assessed as change in appetite at 0.1 to 10 mg/100g, po administered daily via gavage for 8 days starting from 1 week post-infection; format: organism-based; settings: in vivo
[16] = Toxicity in specific-pathogen-free C57BL/6J mouse assessed as hair loss at 40 mg/100g, po administered daily via gavage for 8 days; format: organism-based; settings: in vivo, 192 h
[17] = biological target: T1, Flavodoxin (Helicobacter pylori (strain ATCC 700392 / 26695) (Campylobacter pylori)); assay: Inhibition of flavodoxin in Helicobacter pylori ATCC 700392 26695 assessed as reduction in bacterial growth measured after 48 hrs by resazurin staining-based microdilution method; settings: Helicobacter pylori 26695; summary of the method: as §3
[18] = Toxicity in specific-pathogen-free C57BL/6J mouse assessed as histopathological changes in stomach by measuring necrosis of epithelium at 20 to 40 mg/100g, po […] hematoxylin-eosin staining based assay; format: organism-based; settings: in vivo, 192 h
[19] = biological target: T1, Flavodoxin (Helicobacter pylori (strain ATCC 700392 / 26695) (Campylobacter pylori)); assay: Inhibition of flavodoxin in Helicobacter pylori SS1 assessed as reduction in bacterial growth measured after 48 hrs by resazurin staining-based microdilution method; summary of the method: as §3
[20] = Toxicity in specific-pathogen-free C57BL/6J mouse assessed as change in biochemical parameters at 10 to 40 mg/100g, po administered daily via gavage for 8 days; format: organism-based; settings: in vivo, 192 h; summary of the method: as §1
Escherichia coli = assay: Effect on growth of Escherichia coli DH5[alpha] after 48 hrs by resazurin-dye based microdilution assay; format: organism-based
[21] = Toxicity in specific-pathogen-free C57BL/6J mouse assessed as histopathological changes in lung at 10 to 40 mg/100g, po administered daily via gavage for 8 days hematoxylin-eosin staining based assay; format: organism-based; settings: in vivo, 192 h; summary of the method: as §1
[22] = Therapeutic index, ratio of MCC50 for human HeLa cells to MIC for inhibition of flavodoxin in Mnz-resistant Helicobacter pylori NCTC 11637 ATCC 43504 assessed as reduction in bacterial growth; format: toxicity; settings: read-out: TI; summary of the method: as §2
Helicobacter pylori = assay: Antibacterial activity against Helicobacter pylori SS1 infected in NMRI mouse assessed as reduction in gastric colonization at 1 mg/100g, po administered daily via gavage for 8 days starting from 1 week post-infection and measured 8 days post-last dose; format: functional, organism-based
Summary of the method: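 Female 6-week-old SPF NMRI mice, 7 per condition, infected orogastrically on days 1 and 3 with 100 μL Hp SS1 (5 × 10^8 CFU/mL). From day 8, compound given daily by oral gavage for 8 days in 100 μL of 5–10% DMSO/95–90% olive oil. Sacrificed day 24; stomach homogenate CFU/g counted after 5 days microaerophilic culture at 37 °C. Infected vehicle-treated controls; Mann-Whitney U and unpaired t tests, p ≤ 0.05.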

O=[N+]([O-])/C=C/c1c(F)cc(Cl)cc1F
Activity [1]: > 20%
Activity [2]: Non-Toxic
Activity [3]: Toxic
Activity (Staphylococcus aureus): Non-Toxic
selectivity ratio [4]: 16
Activity [5]: Active
Activity [6]: Active
Activity [7]: Non-Toxic
CC50 [8]: 36 µM
Activity [9]: Non-Toxic
Activity [10]: Non-Toxic
MIC [11]: 2.3 µM (≈ 0.505 µg/mL)
Activity [12]: Non-Toxic
Activity [13]: Toxic
selectivity ratio [14]: 16
Activity [15]: Non-Toxic
Activity [16]: Toxic
MIC [17]: 2.3 µM (≈ 0.505 µg/mL)
Activity [18]: Toxic
MIC [19]: 2.3 µM (≈ 0.505 µg/mL)
Activity [20]: Non-Toxic
Activity (Escherichia coli): Non-Toxic
Activity [21]: Non-Toxic
selectivity ratio [22]: 16
Activity (Helicobacter pylori): Active
